Measurements reported in ChEMBL document CHEMBL3352165 (Eur J Med Chem, 2014).
pIC50: −log10 of the molar value.

Columns and labels:
[1] = Cytotoxicity against human SKBR3 cells assessed as inhibition of cell growth after 72 hrs by sulforhodamine B assay; format: functional, cell-based; settings: SK-BR-3, 72 h
Summary of the method: (§1)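 Cells grown in RPMI-1640 with 5% FBS and plated at 5.0×10^4/ml. Next day exposed to 0.5–5000 ng/ml for 3 days. Survival read by sulforhodamine B staining. IC50 taken from growth curves; mean of at least three determinations.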

[2] = biological target: Mast/stem cell growth factor receptor Kit (Homo sapiens, UniProt P10721); assay: Inhibition of c-KIT (unknown origin) by ELISA method
Mast/stem cell growth factor receptor Kit, sequence (P10721 whole entry): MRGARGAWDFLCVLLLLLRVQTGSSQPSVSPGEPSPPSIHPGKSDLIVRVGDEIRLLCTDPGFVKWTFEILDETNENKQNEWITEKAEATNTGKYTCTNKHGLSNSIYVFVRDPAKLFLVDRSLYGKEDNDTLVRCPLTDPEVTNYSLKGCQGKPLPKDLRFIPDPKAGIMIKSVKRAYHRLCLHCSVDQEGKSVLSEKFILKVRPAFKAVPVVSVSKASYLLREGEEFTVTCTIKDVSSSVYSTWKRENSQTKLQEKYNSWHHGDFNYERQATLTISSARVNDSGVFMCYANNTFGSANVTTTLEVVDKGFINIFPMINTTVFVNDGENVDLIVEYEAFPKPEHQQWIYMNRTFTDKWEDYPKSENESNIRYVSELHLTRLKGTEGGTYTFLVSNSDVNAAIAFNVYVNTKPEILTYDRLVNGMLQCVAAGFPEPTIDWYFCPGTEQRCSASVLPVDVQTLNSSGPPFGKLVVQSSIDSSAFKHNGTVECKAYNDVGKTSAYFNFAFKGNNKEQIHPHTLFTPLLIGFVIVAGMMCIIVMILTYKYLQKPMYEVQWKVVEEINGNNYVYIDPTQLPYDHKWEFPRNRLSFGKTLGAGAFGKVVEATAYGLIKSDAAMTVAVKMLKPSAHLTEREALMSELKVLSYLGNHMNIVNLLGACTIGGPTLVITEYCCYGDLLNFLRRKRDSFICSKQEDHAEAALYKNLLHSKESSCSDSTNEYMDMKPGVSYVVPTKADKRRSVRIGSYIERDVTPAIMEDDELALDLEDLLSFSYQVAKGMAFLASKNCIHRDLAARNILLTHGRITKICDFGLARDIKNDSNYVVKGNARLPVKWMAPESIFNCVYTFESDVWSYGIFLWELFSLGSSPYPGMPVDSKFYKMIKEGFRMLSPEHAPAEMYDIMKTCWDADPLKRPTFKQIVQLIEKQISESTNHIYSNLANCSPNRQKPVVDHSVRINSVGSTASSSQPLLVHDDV
Summary of the method: (§2)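 Phosphotyrosine ELISA with purified kinase (20 ng) and 5 µM ATP in buffer (50 mM HEPES pH 7.4, 20 mM MgCl2, 0.1 mM MnCl2, 0.2 mM Na3VO4, 1 mM DTT), 1 h at 37 °C, DMSO ≤1%. Detection by PY99 antibody, then HRP anti-mouse IgG with o-phenylenediamine, A490. IC50 by Logit from at least three independent tests.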

[3] = biological target: Platelet-derived growth factor receptor beta (Homo sapiens, UniProt P09619); assay: Inhibition of PDGFRbeta (unknown origin) by ELISA method; summary of the method: as §2
Platelet-derived growth factor receptor beta, sequence (P09619 whole entry): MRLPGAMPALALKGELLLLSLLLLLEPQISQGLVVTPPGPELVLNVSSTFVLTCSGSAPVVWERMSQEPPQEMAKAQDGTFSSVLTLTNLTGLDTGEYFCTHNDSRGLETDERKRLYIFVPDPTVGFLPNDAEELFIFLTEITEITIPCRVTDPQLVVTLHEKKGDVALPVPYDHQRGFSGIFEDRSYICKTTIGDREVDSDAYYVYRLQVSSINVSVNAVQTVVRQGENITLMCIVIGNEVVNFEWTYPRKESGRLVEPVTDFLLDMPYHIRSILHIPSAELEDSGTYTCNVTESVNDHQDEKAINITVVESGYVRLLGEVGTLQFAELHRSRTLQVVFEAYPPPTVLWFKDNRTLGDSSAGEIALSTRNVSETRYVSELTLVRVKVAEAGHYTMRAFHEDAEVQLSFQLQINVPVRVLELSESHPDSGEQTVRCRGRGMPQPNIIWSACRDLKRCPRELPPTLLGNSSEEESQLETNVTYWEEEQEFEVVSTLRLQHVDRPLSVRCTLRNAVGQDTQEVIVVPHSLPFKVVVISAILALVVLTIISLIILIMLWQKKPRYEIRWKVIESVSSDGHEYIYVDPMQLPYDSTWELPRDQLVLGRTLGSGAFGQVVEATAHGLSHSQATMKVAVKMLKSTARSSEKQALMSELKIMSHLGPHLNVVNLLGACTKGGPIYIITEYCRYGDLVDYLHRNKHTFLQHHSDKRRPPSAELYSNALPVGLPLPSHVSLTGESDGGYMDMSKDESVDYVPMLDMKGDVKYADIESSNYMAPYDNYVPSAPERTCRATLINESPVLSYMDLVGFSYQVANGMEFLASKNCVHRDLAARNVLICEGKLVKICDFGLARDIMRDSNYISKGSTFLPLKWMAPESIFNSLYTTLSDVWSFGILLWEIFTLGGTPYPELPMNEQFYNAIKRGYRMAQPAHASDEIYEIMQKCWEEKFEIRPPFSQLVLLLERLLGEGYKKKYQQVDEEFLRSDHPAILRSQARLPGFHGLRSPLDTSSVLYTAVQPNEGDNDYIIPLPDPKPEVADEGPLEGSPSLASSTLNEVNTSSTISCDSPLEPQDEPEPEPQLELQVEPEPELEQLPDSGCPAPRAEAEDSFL

[4] = biological target: Vascular endothelial growth factor receptor 2 (Homo sapiens, UniProt P35968); assay: Inhibition of KDR (unknown origin) by ELISA method; summary of the method: as §2
Vascular endothelial growth factor receptor 2, sequence (P35968 whole entry): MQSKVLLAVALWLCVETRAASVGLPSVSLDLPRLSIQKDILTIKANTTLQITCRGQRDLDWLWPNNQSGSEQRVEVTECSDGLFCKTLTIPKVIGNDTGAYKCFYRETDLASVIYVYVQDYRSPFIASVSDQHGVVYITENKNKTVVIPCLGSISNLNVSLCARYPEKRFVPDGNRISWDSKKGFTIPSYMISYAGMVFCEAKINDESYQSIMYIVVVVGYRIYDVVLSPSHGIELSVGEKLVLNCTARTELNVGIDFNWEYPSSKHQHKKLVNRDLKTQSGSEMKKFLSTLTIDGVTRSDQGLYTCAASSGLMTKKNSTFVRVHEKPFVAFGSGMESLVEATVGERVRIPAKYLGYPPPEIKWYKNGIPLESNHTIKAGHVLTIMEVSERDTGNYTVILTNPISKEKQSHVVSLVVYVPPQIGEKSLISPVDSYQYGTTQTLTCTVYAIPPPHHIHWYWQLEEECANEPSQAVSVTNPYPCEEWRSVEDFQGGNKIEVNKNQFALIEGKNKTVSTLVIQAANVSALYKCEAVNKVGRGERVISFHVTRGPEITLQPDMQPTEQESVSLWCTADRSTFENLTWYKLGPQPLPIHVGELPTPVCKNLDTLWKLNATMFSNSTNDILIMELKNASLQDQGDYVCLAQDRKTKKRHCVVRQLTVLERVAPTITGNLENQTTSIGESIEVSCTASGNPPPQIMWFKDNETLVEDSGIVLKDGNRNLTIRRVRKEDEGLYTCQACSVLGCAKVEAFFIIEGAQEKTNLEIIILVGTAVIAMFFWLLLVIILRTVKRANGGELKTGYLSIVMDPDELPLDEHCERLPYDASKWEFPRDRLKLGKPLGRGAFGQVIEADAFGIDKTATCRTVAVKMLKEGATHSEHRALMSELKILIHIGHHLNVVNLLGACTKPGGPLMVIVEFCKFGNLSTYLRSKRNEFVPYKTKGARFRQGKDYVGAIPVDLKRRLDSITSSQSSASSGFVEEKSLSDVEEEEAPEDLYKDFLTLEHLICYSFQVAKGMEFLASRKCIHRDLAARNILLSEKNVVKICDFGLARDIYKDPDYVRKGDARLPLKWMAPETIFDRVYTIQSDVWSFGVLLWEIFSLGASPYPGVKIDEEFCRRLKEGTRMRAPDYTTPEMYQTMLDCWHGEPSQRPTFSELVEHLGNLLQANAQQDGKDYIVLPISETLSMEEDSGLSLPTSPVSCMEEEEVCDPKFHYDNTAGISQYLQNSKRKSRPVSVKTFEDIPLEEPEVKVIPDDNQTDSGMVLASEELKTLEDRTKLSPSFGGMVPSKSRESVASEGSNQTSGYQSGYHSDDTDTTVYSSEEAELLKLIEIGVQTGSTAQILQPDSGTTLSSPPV

[5] = tested on: MCF7; assay: Cytotoxicity against human MCF7 cells assessed as inhibition of cell growth after 72 hrs by sulforhodamine B assay; format: functional, cell-based; settings: MCF7, 72 h; summary of the method: as §1
[6] = biological target: Receptor tyrosine-protein kinase erbB-2 (Homo sapiens, UniProt P04626); assay: Inhibition of HER2 (unknown origin) assessed as reduction in autophosphorylation by ELISA method; summary of the method: as §2
[7] = tested on: BT-474; assay: Cytotoxicity against human BT474 cells assessed as inhibition of cell growth after 72 hrs by sulforhodamine B assay; format: functional, cell-based; settings: BT-474, 72 h; summary of the method: as §1
[8] = biological target: Epidermal growth factor receptor (Homo sapiens, UniProt P00533); assay: Inhibition of HER1 (unknown origin) assessed as reduction in autophosphorylation by ELISA method
Epidermal growth factor receptor, sequence (P00533 whole entry): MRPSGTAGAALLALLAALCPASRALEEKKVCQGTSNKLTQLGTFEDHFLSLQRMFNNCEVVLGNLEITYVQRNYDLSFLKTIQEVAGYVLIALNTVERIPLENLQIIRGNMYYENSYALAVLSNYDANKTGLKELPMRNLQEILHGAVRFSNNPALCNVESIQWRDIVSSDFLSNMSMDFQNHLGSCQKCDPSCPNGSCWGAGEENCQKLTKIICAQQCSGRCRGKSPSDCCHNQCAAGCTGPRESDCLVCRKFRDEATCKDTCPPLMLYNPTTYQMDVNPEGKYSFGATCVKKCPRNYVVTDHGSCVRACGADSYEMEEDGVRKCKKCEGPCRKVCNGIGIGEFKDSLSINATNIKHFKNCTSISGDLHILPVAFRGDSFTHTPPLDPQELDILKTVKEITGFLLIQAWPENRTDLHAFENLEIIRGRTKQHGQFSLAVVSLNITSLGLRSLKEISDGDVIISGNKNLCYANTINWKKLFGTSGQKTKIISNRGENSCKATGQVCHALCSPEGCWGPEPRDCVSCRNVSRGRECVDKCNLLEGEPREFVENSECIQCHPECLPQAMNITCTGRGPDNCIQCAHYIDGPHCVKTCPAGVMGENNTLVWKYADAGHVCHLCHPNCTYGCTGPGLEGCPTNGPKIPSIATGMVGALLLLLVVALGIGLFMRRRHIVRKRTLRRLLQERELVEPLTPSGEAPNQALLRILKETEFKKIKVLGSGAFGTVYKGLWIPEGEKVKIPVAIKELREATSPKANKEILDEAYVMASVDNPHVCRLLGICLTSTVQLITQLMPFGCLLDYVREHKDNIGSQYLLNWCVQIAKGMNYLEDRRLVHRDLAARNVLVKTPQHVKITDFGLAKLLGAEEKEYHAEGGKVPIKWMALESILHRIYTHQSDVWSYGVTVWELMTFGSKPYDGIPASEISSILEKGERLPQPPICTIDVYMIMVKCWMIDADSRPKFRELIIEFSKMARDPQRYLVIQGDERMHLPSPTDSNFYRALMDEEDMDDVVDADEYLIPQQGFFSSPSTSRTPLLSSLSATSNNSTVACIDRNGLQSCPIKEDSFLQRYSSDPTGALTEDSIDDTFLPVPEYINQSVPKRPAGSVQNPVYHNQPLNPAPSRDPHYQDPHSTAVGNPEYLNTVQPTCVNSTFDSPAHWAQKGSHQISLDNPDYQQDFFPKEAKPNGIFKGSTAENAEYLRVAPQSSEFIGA

[9] = tested on: A-431; assay: Cytotoxicity against human A431 cells assessed as inhibition of cell growth after 72 hrs by sulforhodamine B assay; format: functional, cell-based; settings: A-431, 72 h; summary of the method: as §1
[10] = tested on: Mus musculus; assay: Toxicity in human Calu3 cells xenografted BALB/cA mouse assessed as body weight loss at 200 mg/kg, po measured every other day for 21 days; format: organism-based, Calu-3; design: dose 200 mg/kg, route oral; settings: in vivo, 504 h
Summary of the method: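 Female BALB/cA nude mice, 6–7 weeks old, implanted s.c. on the mid-right flank with 2×10^6 Calu-3 cells in 0.2 ml PBS. At 60–150 mm³ tumour volume, mice randomised into six per treatment group (twelve vehicle controls). Oral dosing in 0.5% CMC aqueous solution with 0.1% Tween-80. Body weight recorded every other day for 21 d.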

[11] = Antitumor activity against human Calu3 cells xenografted in BALB/cA mouse assessed as tumor growth inhibition at 200 mg/kg, po; format: functional; settings: Calu-3, read-out: TGI
Summary of the method: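 Female BALB/cA nude mice, 6–7 weeks old, implanted s.c. on midright side with 2×10^6 Calu-3 cells in 0.2 ml PBS. Grouped at 60–150 mm³ tumour volume (6 per treated group, 12 vehicle). Oral dosing in 0.5% CMC with 0.1% Tween-80. Caliper volume = L×W²×0.5; inhibition = (1 − T/C)×100% on relative tumour volume; weight tracked for 21 d.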

[12] = Mean residence time in Beagle dog at 240 mg/kg, po administered as single dose measured after 0.25 to 24 hrs post dose by LC/MS/MS method; format: ADME, organism-based, Canis lupus familiaris; design: dose 240 mg/kg, route oral; settings: in vivo
Summary of the method: (§3)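 Single oral gavage of 240 mg/kg to beagle dogs (n = 6). Blood sampled at 0.25–24 h, kept on ice, centrifuged within 1 h (1000 × g, 4 °C, 15 min), plasma stored at −20 °C. Drug quantified by validated LC/MS/MS. AUC0–24 from non-compartmental analysis; Cmax and MRT taken directly from concentration–time data.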

[13] = tested on: MRC5; assay: cells; settings: Homo sapiens, MRC5, 72 h
[14] = cells; settings: Homo sapiens, Calu-3, 72 h
[15] = Cmax in Beagle dog at 240 mg/kg, po administered as single dose measured after 0.25 to 24 hrs post dose by LC/MS/MS method; format: ADME, organism-based, Canis lupus familiaris; design: dose 240 mg/kg, route oral; settings: in vivo; summary of the method: as §3
[16] = tested on: MDA-MB-231; assay: cells; settings: Homo sapiens, MDA-MB-231, 72 h
[17] = tested on: MDA-MB-453; assay: cells; settings: Homo sapiens, MDA-MB-453, 72 h
[18] = cells; settings: Homo sapiens, SK-OV-3, 72 h
[19] = tested on: NCI-H460; assay: cells; settings: Homo sapiens, NCI-H460, 72 h
[20] = Tmax in Beagle dog at 240 mg/kg, po administered as single dose measured after 0.25 to 24 hrs post dose by LC/MS/MS method; format: ADME, organism-based, Canis lupus familiaris; design: dose 240 mg/kg, route oral; settings: in vivo
Summary of the method: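 Beagle dogs (n = 6), single oral gavage dose of 240 mg/kg. Plasma levels measured by validated LC/MS/MS. Tmax read directly from the concentration-time data.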

[21] = AUC (0 to 24 hrs) in Beagle dog at 240 mg/kg, po administered as single dose measured after 0.25 to 24 hrs post dose by LC/MS/MS method; format: ADME, organism-based, Canis lupus familiaris; design: time < 24 hr, dose 240 mg/kg, route oral; settings: plasma; summary of the method: as §3

| SMILES | pIC50 [2] | pIC50 [3] | pIC50 [4] | pIC50 [6] | pIC50 [8] | pIC50 [1] | pIC50 [5] | pIC50 [7] | pIC50 [9] | also measured |
| --- | --- | --- | --- | --- | --- | --- | --- | --- | --- | --- |
| CS(=O)(=O)CC(NC1CCCCC1)c1ccc(-c2ccc3ncnc(Nc4ccc(OCc5cccc(F)c5)c(Cl)c4)c3c2)o1 (racemic) | < 3.70 | < 3.70 | < 3.70 | 7.23 | 7.11 | 6.79 | 5.04 | 6.76 | 6.11 | – |
| CCNC(CS(C)(=O)=O)c1ccc(-c2ccc3ncnc(Nc4ccc(OCc5cccc(F)c5)c(Cl)c4)c3c2)o1 (racemic) | < 3.70 | < 3.70 | < 3.70 | 7.81 | 7.83 | 7.47 | 5.06 | 6.96 | 6.05 | – |
| CNC(CS(C)(=O)=O)c1ccc(-c2ccc3ncnc(Nc4ccc(OCc5cccc(F)c5)c(Cl)c4)c3c2)o1 (racemic) | < 3.70 | < 3.70 | < 3.70 | 9.00 | 7.46 | 7.52 | 5.19 | 7.11 | 6.19 | – |
| CCOC(=O)N[C@H](CS(C)(=O)=O)c1ccc(-c2ccc3ncnc(Nc4ccc(OCc5cccc(F)c5)c(Cl)c4)c3c2)o1 | < 3.70 | < 3.70 | < 3.70 | 6.82 | 7.05 | 6.97 | 5.05 | 6.92 | 6.05 | – |
| CS(=O)(=O)CC(N)c1ccc(-c2ccc3ncnc(Nc4ccc(OCc5cccc(F)c5)c(Cl)c4)c3c2)o1 (racemic) | < 3.70 | < 3.70 | < 3.70 | 8.47 | 7.75 | 7.58 | 5.18 | 7.12 | 6.17 | – |
| CCCCCCOC(=O)N[C@H](CS(C)(=O)=O)c1ccc(-c2ccc3ncnc(Nc4ccc(OCc5cccc(F)c5)c(Cl)c4)c3c2)o1 | < 3.70 | < 3.70 | < 3.70 | 6.80 | 6.96 | 5.98 | < 5.00 | 5.72 | 5.92 | – |
| CS(=O)(=O)C[C@H](N)c1ccc(-c2ccc3ncnc(Nc4ccc(OCc5cccc(F)c5)c(Cl)c4)c3c2)o1 | < 3.70 | < 3.70 | < 3.70 | 7.97 | 7.87 | 7.08 | 5.03 | 6.93 | 6.20 | – |
| CN(C)[C@@H](CS(C)(=O)=O)c1ccc(-c2ccc3ncnc(Nc4ccc(OCc5cccc(F)c5)c(Cl)c4)c3c2)o1 | < 3.70 | < 3.70 | < 3.70 | 7.58 | 7.52 | 7.56 | 5.18 | 7.08 | 6.11 | – |
| CC(C)NC(CS(C)(=O)=O)c1ccc(-c2ccc3ncnc(Nc4ccc(OCc5cccc(F)c5)c(Cl)c4)c3c2)o1 (racemic) | < 3.70 | < 3.70 | < 3.70 | 7.32 | – | 6.99 | 5.21 | 7.03 | 6.21 | – |

Further lines, with some results ahead:

| pIC50 [2] | pIC50 [3] | pIC50 [4] | pIC50 [6] | pIC50 [8] | SMILES | pIC50 [1] | pIC50 [5] | pIC50 [7] | pIC50 [9] | also measured |
| --- | --- | --- | --- | --- | --- | --- | --- | --- | --- | --- |
| < 3.70 | < 3.70 | < 3.70 | 7.28 | 7.54 | CS(=O)(=O)CCNC(CS(C)(=O)=O)c1ccc(-c2ccc3ncnc(Nc4ccc(OCc5cccc(F)c5)c(Cl)c4)c3c2)o1 (racemic) | 6.91 | 5.15 | 6.98 | 6.17 | – |
| < 3.70 | < 3.70 | < 3.70 | 8.44 | 8.17 | CN(C)C(CS(C)(=O)=O)c1ccc(-c2ccc3ncnc(Nc4ccc(OCc5cccc(F)c5)c(Cl)c4)c3c2)o1 (racemic) | 7.44 | 5.21 | 7.31 | 6.22 | Activity [10]: Non-toxic; inhibition in vivo at 200 mg/kg [11]: 58% |
| < 3.70 | < 3.70 | < 3.70 | 6.79 | 7.03 | CCCCOC(=O)N[C@H](CS(C)(=O)=O)c1ccc(-c2ccc3ncnc(Nc4ccc(OCc5cccc(F)c5)c(Cl)c4)c3c2)o1 | 6.15 | 5.04 | 6.00 | 5.96 | – |
| < 3.70 | < 3.70 | < 3.70 | 8.54 | 7.97 | CS(=O)(=O)C[C@@H](N)c1ccc(-c2ccc3ncnc(Nc4ccc(OCc5cccc(F)c5)c(Cl)c4)c3c2)o1 | 7.68 | 5.17 | 7.16 | 6.18 | MRT [12]: 6.8 h; pIC50 [13]: < 4.00; pIC50 [14]: 6.66; Cmax [15]: 2100 ng/mL; pIC50 [16]: < 4.00; pIC50 [17]: 6.62; pIC50 [18]: 6.39; pIC50 [19]: < 4.00; Tmax [20]: 5 h; AUC(0-t) at 24 h [21]: 20300 ng·h/mL |
